# Reference: ChEMBL document CHEMBL3259673, “Campechic acids A and B: anti-invasive polyether polyketides from a soil-derived Streptomyces” (J Nat Prod, 2014)
# Active and inactive are the calls of the source. The calls are words filed in the database; no cut-off is given here.
# How the values were obtained:
# [1] = Antiinvasive activity against mouse 26-L5 cells after 6 to 8 hrs by matrigel assay; type: functional, cell-based
# In short: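 Transwell chambers with 8.0-μm polycarbonate filters coated with Matrigel/fibronectin were used. Cells were fixed in methanol and stained with H&E. Non-invaded cells were swabbed off, and cells on the lower surface were counted in five fields per well. IC50 reported.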
# Escherichia coli = assay: Antimicrobial activity against Escherichia coli NIH-JC2 after 20 hrs; type: functional, organism-based
# In short: (§1)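 Broth microdilution. Overnight cultures (20 h, 30 °C, shaken) centrifuged and resuspended in saline at 1 × 10^5 cells/mL, diluted 1:10 into medium with sample in DMSO. C. albicans in yeast nitrogen base + 2% glucose, 30 °C. E. coli in Mueller Hinton broth, 37 °C. Growth read as A650 after 20 h. MIC reported.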
# [2] = Selectivity index, ratio of IC50 for cytotoxicity against mouse 26-L5 cells to IC50 for antiinvasive activity against mouse 26-L5 cells; type: toxicity, cell-based; conditions: read-out: Ratio IC50
# Candida albicans = assay: Antimicrobial activity against Candida albicans IFO1594 after 20 hrs; type: functional, organism-based; in short: as §1
# Micrococcus luteus = assay: Antimicrobial activity against Micrococcus luteus ATCC 9343 after 20 hrs; type: functional; conditions: ATCC 9343, 20 h
# In short: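 Micrococcus luteus was grown 20 h at 30 °C with shaking, then pelleted and suspended in saline at 1 × 10^5 cells/mL. It was then mixed 1:10 with Mueller Hinton broth plus compound in DMSO.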
# [3] = Cytotoxicity against mouse 26-L5 cells after 24 hrs by crystal violet staining assay; type: cell-based
# In short: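 Colon 26-L5 cells (5 × 10^3/well) were seeded in RPMI with 1% FCS and graded compound concentrations. They were incubated 24 h at 37 °C under 5% CO2, washed with PBS and fixed in 20% formalin. Cells were stained 30 min with crystal violet, the dye was eluted in 30% acetic acid and A590 was read. IC50 reported.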
IC50 [1] [nM],MIC (Micrococcus luteus) [µg/mL],Compound,Activity (Escherichia coli),selectivity ratio [2],Activity (Candida albicans),IC50 [3] [nM]
300,6.25,C[C@H](C/C=C/[C@H](C)[C@@H](O)CC1CCC(C)(C2CCC(C)([C@@H](C)O)O2)O1)C[C@@H](C)/C(O)=C/C(=O)[C@@H](C)C[C@@H](C)C[C@H](C)C[C@H](C)C(=O)O (stereo partly specified),inactive,15,inactive,4500
5.5,6.25,CC[C@@H](C[C@@H](C)C[C@H](C)C[C@H](C)C(=O)O)C(=O)/C=C(\O)[C@H](C)C[C@H](C)C/C=C/[C@H](C)[C@@H](O)CC1CCC(C)(C2CCC(C)([C@@H](C)O)O2)O1 (stereo partly specified),inactive,73,inactive,
